Data as given in paper PMC6137948 (Drug Design, Development and Therapy, 2018).
“Also recorded” adds a separate entry of the source.

Tests used:
S. aureus (MSSA, n=179) = test: Antimicrobial susceptibility testing of clinical isolates; assay type: cell-based, Staphylococcus aureus
Summary of the method: (§1)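 Non-duplicate clinical isolates from hospitalised adults and children with community or nosocomial infections (skin/soft tissue, respiratory tract, bone, joint, urinary tract, abdominal). Tested per EUCAST recommendations by broth microdilution in Mueller Hinton broth following NCCLS procedures.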

E. faecalis (n=122) = test: as above; assay type: cell-based, Enterococcus faecalis
Summary of the method: as §1

[1] = tested on: non-immune activation of histamine release (inflammatory reaction to concanavalin A); test: Pseudoallergic inflammatory reaction on concanavalin A; assay type: in vivo; settings: male CBA mice; single IV dose of MTD
VISA = settings: Introduction; cited from earlier work
E. faecalis 559 = test: MIC, broth micro-dilution, pre-screening panel; assay type: cell-based, Enterococcus faecalis; settings: E. faecalis 559 (VSE), Mueller Hinton broth
S. epidermidis 533 = test: MIC, broth micro-dilution, pre-screening panel; assay type: cell-based, Staphylococcus epidermidis; settings: Mueller Hinton broth
S. haemolyticus 602 = test: MIC, broth micro-dilution, pre-screening panel; assay type: cell-based, Staphylococcus haemolyticus; settings: Mueller Hinton broth
S. aureus (MRSA, n=255) = test: Antimicrobial susceptibility testing of clinical isolates; assay type: cell-based, Staphylococcus aureus
Summary of the method: as §1

VRE = settings: Introduction; cited from earlier work
[2] = tested on: Coagulase-negative Staphylococcus (n=45); test: Antimicrobial susceptibility testing of clinical isolates; assay type: cell-based
Summary of the method: as §1

[3] = tested on: vancomycin-intermediate resistant Staphylococcus aureus (VISA); test: MIC, pre-screening panel, summary for VISA strains; assay type: cell-based; settings: summary of Table 1, S. aureus 3797 and 3798
S. aureus 3798 (VISA) = test: MIC, broth micro-dilution, pre-screening panel; assay type: cell-based, Staphylococcus aureus; settings: S. aureus 3798 (VISA HIP-5827), Mueller Hinton broth
E. faecium 568 = test: MIC, broth micro-dilution, pre-screening panel; assay type: cell-based, Enterococcus faecium; settings: E. faecium 568 (VSE), Mueller Hinton broth
CBA mice = test: Acute toxicity in mice; settings: for MTD (LD10): CBA mice, single bolus IV injection in 5% glucose, Litchfield and Wilcoxon; for ratio between therapeutic (ED50) and toxic doses (MTD): ED50 in sepsis model / MTD in mice
[4] = tested on: genera Staphylococcus and Enterococcus; test: Antimicrobial susceptibility testing, panel of 676 isolates, summary; assay type: cell-based; settings: for MIC90 for the genera Staphylococcus and Enterococcus: panel of 676 isolates, except for E. faecium
E. faecium (n=75) = test: Antimicrobial susceptibility testing of clinical isolates; assay type: cell-based, Enterococcus faecium; settings: for MIC 50% (MIC50) / MIC 90% (MIC90): E. faecium n=75
S. aureus 3797 (VISA) = test: MIC, broth micro-dilution, pre-screening panel; assay type: cell-based, Staphylococcus aureus; settings: S. aureus 3797 (VISA HIP-5836), Mueller Hinton broth
S. aureus (strain 10) = test: Mouse model of staphylococcal sepsis; assay type: in vivo; settings: staphylococcal sepsis in mice, IV
Summary of the method: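 Female SHK mice (22–25 g), quarantined 2 weeks, infected IV with mouse-adapted S. aureus strain 10 at lethal dose (LD100 3 × 10^8 CFU/mouse). Thirty minutes later, test compound given IV in 5% glucose at 6 doses (0.25–4.5 mg/kg); comparator glycopeptides at 2.5–7.5 and 0.5–5.0 mg/kg. Untreated infected controls included. Mortality recorded daily for 10 days. ED50 by Barents frequency-accumulation method; ratios from ED50 values.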

[5] = tested on: panel of clinical isolates of Gram-positive microorganisms; test: MIC, pre-screening panel, summary for all tested strains; assay type: cell-based; settings: text summary of Table 1, all strains of the pre-screening panel
[6] = VRE isolates of the E. faecium collection

| Substance | MIC 50% (MIC50) (S. aureus (MSSA, n=179)) | MIC 90% (MIC90) (S. aureus (MSSA, n=179)) | MIC 50% (MIC50) (E. faecalis (n=122)) | MIC 90% (MIC90) (E. faecalis (n=122)) | pseudoallergic inflammatory reaction on concanavalin A, in words [1] | MIC (E. faecalis 559) | MIC (S. epidermidis 533) | MIC (S. haemolyticus 602) | MIC 50% (MIC50) (S. aureus (MRSA, n=255)) | MIC 90% (MIC90) (S. aureus (MRSA, n=255)) | activity against VRE, in words (VRE) | MIC 50% (MIC50) [2] | MIC 90% (MIC90) [2] | MICs against VISA strains [3] | MIC (S. aureus 3798 (VISA)) | MIC (E. faecium 568) | MTD (LD10) (CBA mice) | ratio between therapeutic (ED50) and toxic doses (MTD) (CBA mice; IV) | MIC90 for the genera Staphylococcus and Enterococcus [4] | MIC (S. aureus 3797 (VISA)) | other results |
| --- | --- | --- | --- | --- | --- | --- | --- | --- | --- | --- | --- | --- | --- | --- | --- | --- | --- | --- | --- | --- | --- |
| Vancomycin [compound 1, reference compound] | 1 mg/L | 1 mg/L | 1 mg/L | 2 mg/L | statistically significant elevations of Me with respect to Mc | 2 mg/L | 2 mg/L | 2 mg/L | 1 mg/L | 2 mg/L | inactive | 2 mg/L | 2 mg/L | 4 to 8 mg/L | 8 mg/L | 2 mg/L | 360 mg/kg | 1/90 | 1 to 2 mg/L | 8 mg/L | MIC for VISA isolates (VISA): ≥ 8 mg/L; MIC 50% (MIC50) (E. faecium (n=75)): 1 mg/L; MIC 90% (MIC90) (E. faecium (n=75)): 2 mg/L; MIC for strains of vancomycin-resistant E. faecium (VRE) (E. faecium (n=75); [6]): > 64 mg/L; number of resistant strains of E. faecium (VRE) (E. faecium (n=75); strains with MIC =64 mg/L (b1) / MIC >64 mg/L, number (% of strains)): 7 (8%) |
| Eremomycin pyrrolidide [compound 5] | 0.5 mg/L | 0.5 mg/L | 0.25 mg/L | 0.5 mg/L | did not induce pseudoallergic inflammatory reaction; also recorded: non-significant difference; also recorded: no histamine release activity | 0.25 mg/L | 0.25 mg/L | 0.25 mg/L | 0.25 mg/L | 0.5 mg/L |  | 0.25 mg/L | 0.5 mg/L | 0.5 to 2 mg/L | 1 mg/L | 0.13 mg/L | 119.7 mg/kg | 1/150 | 0.5 mg/L | 1 mg/L | ED50 times lower than that for 1 (S. aureus (strain 10)): 5 times; ED50 times lower than that for 2 (S. aureus (strain 10)): 2.5 times; MICs against VISA strains ([3]; listed as eremomycin pyrrolidide (5)): 1 mg/L; acute toxicity, fold higher (CBA mice; by LD50 compared with 1, CBA mice, IV): about 2 fold; therapeutically efficient dose, fold smaller than MTD (CBA mice; mice, IV): 150 fold; potency exceeding that of vancomycin (1) ([4]; S. aureus, coagulase-negative Staphylococcus and Enterococcus strains): 2–4 dilutions; MIC 50% (MIC50) (E. faecium (n=75)): 0.125 mg/L; MIC 90% (MIC90) (E. faecium (n=75)): 4 mg/L; susceptibility of vancomycin-resistant E. faecium (VRE) strains, in words (E. faecium (n=75); [6]): susceptible |
| Eremomycin piperidide [compound 6] |  |  |  |  |  |  | 0.13 mg/L |  |  |  |  |  |  | 0.5 to 2 mg/L | 2 mg/L | 0.5 mg/L |  |  |  | 0.5 mg/L |  |
| Eremomycin [compound 2, reference compound] |  |  |  |  | statistically significant elevations of Me with respect to Mc | 0.5 mg/L | 0.25 mg/L | 0.25 mg/L |  |  | inactive |  |  | 4 to 8 mg/L | 4 mg/L | 0.5 mg/L | 877.9 mg/kg |  |  | 4 mg/L | MIC against VISA (VISA): 8 mg/L; acute toxicity, fold lower than that of 1 (CBA mice; by LD50, CBA mice, IV): ~3 fold |
| Vancomycin pyrrolidide [compound 3] |  |  |  |  |  | 2 mg/L | 0.5 mg/L | 0.5 mg/L |  |  |  |  |  |  | 8 mg/L | 1 mg/L |  |  |  | 4 mg/L | MICs against the tested strains [5]: 0.5 to 8 mg/L |
| Vancomycin piperidide [compound 4] |  |  |  |  |  |  | 0.5 mg/L |  |  |  |  |  |  | 0.5 to 2 mg/L | 1 mg/L | 0.5 mg/L |  |  |  | 1 mg/L | MICs against the tested strains [5]: 0.5 to 8 mg/L |
